Reference: ChEMBL document CHEMBL1132437, “Synthesis and antimicrobial activity of 4H-4-oxoquinolizine derivatives: consequences of structural modification at the C-8 position” (1999)
≈ marks a conversion by molar mass, not a printed value.

Tests used:
Format in all cases: functional
Staphylococcus aureus [1] = assay: In vitro antibacterial activity against gram-positive Staphylococcus aureus NCTC 10649M
In short: (§1)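 Agar dilution MIC determination following the National Committee for Clinical Laboratory Standards recommendations.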

Burkholderia cepacia = assay: In vitro antibacterial activity against gram negative Pseudomonas cepacia 2961; in short: as §1
Enterococcus faecium = assay: In vitro antibacterial activity against gram-positive Enterococcus faecium ATCC 8043; in short: as §1
Pseudomonas aeruginosa [2] = assay: In vitro antibacterial activity against gram negative P. aeruginosa DPHP 5263; in short: as §1
Pseudomonas aeruginosa [3] = assay: In vitro antibacterial activity against Gram-negative Pseudomonas aeruginosa 5007; in short: as §1
Staphylococcus aureus [4] = assay: In vitro antibacterial activity against gram-positive Staphylococcus aureus 1775; in short: as §1
Streptococcus pyogenes = assay: In vitro antibacterial activity against gram positive Streptococcus pyogenes 930; in short: as §1
Escherichia coli = assay: In vitro antibacterial activity against gram negative Escherichia coli KNK 437; in short: as §1
[5] = Staphylococcus aureus, NCTC 10649, read-out: MIC
[6] = Burkholderia cepacia, read-out: MIC
[7] = Enterococcus faecium, ATCC 8043, read-out: MIC
[8] = Pseudomonas aeruginosa, DPHP 5263, read-out: MIC
[9] = Pseudomonas aeruginosa, read-out: MIC
[10] = Staphylococcus aureus, read-out: MIC
[11] = Streptococcus pyogenes, read-out: MIC
[12] = Escherichia coli, read-out: MIC

Row | SMILES | MIC (Staphylococcus aureus [1]; [5]) [µg/mL] | MIC (Burkholderia cepacia; [6]) [µg/mL] | MIC (Enterococcus faecium; [7]) [µg/mL] | MIC (Pseudomonas aeruginosa [2]; [8]) [µg/mL] | MIC (Pseudomonas aeruginosa [3]; [9]) [µg/mL] | MIC (Staphylococcus aureus [4]; [10]) [µg/mL] | MIC (Streptococcus pyogenes; [11]) [µg/mL] | MIC (Escherichia coli; [12]) [µg/mL] | MIC (Staphylococcus aureus [1]) [µg/mL] | MIC (Enterococcus faecium) [µg/mL] | MIC (Pseudomonas aeruginosa [2]) [µg/mL] | MIC (Staphylococcus aureus [4]) [µg/mL] | MIC (Streptococcus pyogenes) [µg/mL] | MIC (Escherichia coli) [µg/mL] | MIC (Burkholderia cepacia) [µg/mL] | MIC (Pseudomonas aeruginosa [3]) [µg/mL]
1 | CN[C@H]1CN(c2c(F)cn3c(=O)c(C(=O)O)cc(C4CC4)c3c2C)C[C@@H]1C | 0.05 (≈ 0.134 µM) | 0.78 (≈ 2.09 µM) | 0.2 (≈ 0.536 µM) | 12.5 (≈ 33.5 µM) | 3.1 (≈ 8.3 µM) | 0.78 (≈ 2.09 µM) | 0.1 (≈ 0.268 µM) | 0.2 (≈ 0.536 µM) |  |  |  |  |  |  |  | 
2 | Cc1c(N2CC[C@H](NCC(F)(F)F)C2)c(F)cn2c(=O)c(C(=O)O)cc(C3CC3)c12 | 0.02 (≈ 0.0468 µM) | 3.1 (≈ 7.25 µM) | 0.39 (≈ 0.912 µM) | > 100 | 3.1 (≈ 7.25 µM) | 0.78 (≈ 1.82 µM) | 0.39 (≈ 0.912 µM) | 1.56 (≈ 3.65 µM) |  |  |  |  |  |  |  | 
3 | Cc1c(N2CCC(O)C2)c(F)cn2c(=O)c(C(=O)O)cc(C3CC3)c12 (stereo not given) | 0.005 (≈ 0.0144 µM) | 0.1 (≈ 0.289 µM) | 0.05 (≈ 0.144 µM) |  |  | 0.2 (≈ 0.577 µM) |  | 0.2 (≈ 0.577 µM) |  |  |  |  |  |  |  | 
4 | Cc1c(N2C[C@@H]3CCCN[C@@H]3C2)c(F)cn2c(=O)c(C(=O)O)cc(C3CC3)c12 | 0.02 (≈ 0.0519 µM) | 1.56 (≈ 4.05 µM) | 0.1 (≈ 0.259 µM) |  | 0.39 (≈ 1.01 µM) | 0.78 (≈ 2.02 µM) | 0.05 (≈ 0.13 µM) | 0.1 (≈ 0.259 µM) |  |  |  |  |  |  |  | 
5 | Cc1c(N2CC[C@@H](N)C2)c(F)cn2c(=O)c(C(=O)O)cc(C3CC3)c12 | 0.02 (≈ 0.0579 µM) | 0.78 (≈ 2.26 µM) | 0.05 (≈ 0.145 µM) |  |  | 1.56 (≈ 4.52 µM) |  | 0.05 (≈ 0.145 µM) |  |  |  |  |  |  |  | 
6 | Cc1c(N2CCC(CN)(C(F)(F)F)C2)c(F)cn2c(=O)c(C(=O)O)cc(C3CC3)c12 (stereo not given) | 0.02 (≈ 0.0468 µM) | 6.2 (≈ 14.5 µM) | 0.2 (≈ 0.468 µM) | 25 (≈ 58.5 µM) | 1.56 (≈ 3.65 µM) | 0.39 (≈ 0.912 µM) | 0.1 (≈ 0.234 µM) | 0.39 (≈ 0.912 µM) |  |  |  |  |  |  |  | 
7 | Cc1c(N2CC[C@H](C)[C@H](N)C2)c(F)cn2c(=O)c(C(=O)O)cc(C3CC3)c12 (stereo in doubt) |  |  |  |  |  |  |  |  | 0.05 (≈ 0.134 µM) | 0.2 (≈ 0.536 µM) |  | 1.56 (≈ 4.18 µM) | 0.1 (≈ 0.268 µM) | 0.2 (≈ 0.536 µM) | 1.56 (≈ 4.18 µM) | 0.78 (≈ 2.09 µM)

Other lines, results leading:

Row | MIC (Staphylococcus aureus [1]; [5]) [µg/mL] | MIC (Burkholderia cepacia; [6]) [µg/mL] | MIC (Enterococcus faecium; [7]) [µg/mL] | MIC (Pseudomonas aeruginosa [2]; [8]) [µg/mL] | MIC (Pseudomonas aeruginosa [3]; [9]) [µg/mL] | MIC (Staphylococcus aureus [4]; [10]) [µg/mL] | MIC (Streptococcus pyogenes; [11]) [µg/mL] | MIC (Escherichia coli; [12]) [µg/mL] | MIC (Staphylococcus aureus [1]) [µg/mL] | MIC (Enterococcus faecium) [µg/mL] | MIC (Pseudomonas aeruginosa [2]) [µg/mL] | MIC (Staphylococcus aureus [4]) [µg/mL] | MIC (Streptococcus pyogenes) [µg/mL] | MIC (Escherichia coli) [µg/mL] | MIC (Burkholderia cepacia) [µg/mL] | MIC (Pseudomonas aeruginosa [3]) [µg/mL] | SMILES
8 | 0.01 (≈ 0.0249 µM) | 6.2 (≈ 15.4 µM) | 0.05 (≈ 0.125 µM) | 6.2 (≈ 15.4 µM) | 6.2 (≈ 15.4 µM) | 3.1 (≈ 7.72 µM) | 0.02 (≈ 0.0498 µM) | 0.1 (≈ 0.249 µM) |  |  |  |  |  |  |  |  | Cc1c(N2C[C@@H]3COC[C@]3(CN)C2)c(F)cn2c(=O)c(C(=O)O)cc(C3CC3)c12
9 | 0.002 (≈ 0.00556 µM) | 0.39 (≈ 1.09 µM) | 0.01 (≈ 0.0278 µM) |  |  | 0.39 (≈ 1.09 µM) |  | 0.05 (≈ 0.139 µM) |  |  |  |  |  |  |  |  | Cc1c(N2CCC(CN)C2)c(F)cn2c(=O)c(C(=O)O)cc(C3CC3)c12 (stereo not given)
10 |  |  |  |  |  |  |  |  | 0.005 (≈ 0.013 µM) | 0.05 (≈ 0.13 µM) | 12.5 (≈ 32.4 µM) | 0.39 (≈ 1.01 µM) | 0.02 (≈ 0.0519 µM) | 0.1 (≈ 0.259 µM) |  |  | Cc1c(N2C[C@@H](N)[C@@H](C3CC3)C2)c(F)cn2c(=O)c(C(=O)O)cc(C3CC3)c12 (stereo in doubt)
11 | 0.005 (≈ 0.0125 µM) | 3.1 (≈ 7.72 µM) | 0.05 (≈ 0.125 µM) | 6.2 (≈ 15.4 µM) | 0.39 (≈ 0.972 µM) | 0.78 (≈ 1.94 µM) |  | 0.2 (≈ 0.498 µM) |  |  |  |  |  |  |  |  | Cc1c(N2C[C@@H]3OCC[C@]3(CN)C2)c(F)cn2c(=O)c(C(=O)O)cc(C3CC3)c12
12 | 0.002 (≈ 0.00493 µM) | 3.1 (≈ 7.65 µM) | 0.02 (≈ 0.0493 µM) | 12.5 (≈ 30.8 µM) | 0.78 (≈ 1.92 µM) | 0.1 (≈ 0.247 µM) | 0.002 (≈ 0.00493 µM) | 0.2 (≈ 0.493 µM) |  |  |  |  |  |  |  |  | Cc1c(N2CCC(CNCCF)C2)c(F)cn2c(=O)c(C(=O)O)cc(C3CC3)c12 (stereo not given)
13 | 0.01 (≈ 0.0278 µM) | 0.78 (≈ 2.17 µM) | 0.05 (≈ 0.139 µM) | 3.1 (≈ 8.63 µM) | 0.2 (≈ 0.556 µM) | 0.39 (≈ 1.09 µM) | 0.02 (≈ 0.0556 µM) | 0.1 (≈ 0.278 µM) |  |  |  |  |  |  |  |  | Cc1c(N2CCCC(N)C2)c(F)cn2c(=O)c(C(=O)O)cc(C3CC3)c12 (stereo not given)
14 | 0.05 (≈ 0.13 µM) | 3.1 (≈ 8.04 µM) | 0.2 (≈ 0.519 µM) | 6.2 (≈ 16.1 µM) | 0.78 (≈ 2.02 µM) | 6.2 (≈ 16.1 µM) |  | 0.39 (≈ 1.01 µM) |  |  |  |  |  |  |  |  | Cc1c(N2CC[C@@H]3CCNC[C@@H]32)c(F)cn2c(=O)c(C(=O)O)cc(C3CC3)c12
15 | 0.05 (≈ 0.13 µM) | 0.39 (≈ 1.01 µM) | 0.2 (≈ 0.519 µM) | 6.2 (≈ 16.1 µM) | 0.39 (≈ 1.01 µM) | 6.2 (≈ 16.1 µM) | 0.05 (≈ 0.13 µM) | 0.2 (≈ 0.519 µM) |  |  |  |  |  |  |  |  | Cc1c(N2C[C@H]3CCNC[C@@H]3C2)c(F)cn2c(=O)c(C(=O)O)cc(C3CC3)c12
